# Screening results as filed in PubChem.
# Only some compounds are listed: those with a hit (about 3.7% of all), similar ones and a draw of the others.
# Kir21 inh = blocks the mouse Kir2.1 inward-rectifier potassium channel. HEK293-Kir2.1, FluxOR thallium flux fluorescence; stronger effect = lower value. P35561. 0.85% of 310,000 active. B-score at 10 µM;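 active = fluorescence ratio B-score at or below minus 3 SD of library scores, with starting-brightness B-score within 2 SD, cut at about -4.2 in these data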;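 note: channel flux triggered by added potassium and thallium sulfate stimulus; B-score of peak minus minimum fluorescence over baseline after thallium stimulus; more negative B-score means stronger Kir2.1 block with less thallium influx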
# KCNQ1 block = blocks the human KCNQ1 potassium channel | CHO-K1 KCNQ1, FluxOR thallium flux fluorescence; stronger effect = higher value | B-score at 10 µM | 1.3% of 310,000 active;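 active = compounds whose thallium flux B-score, printed positive for inhibition, exceeds three library SD while starting fluorescence stays within three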;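 note: channel opened by potassium depolarization with thallium stimulus after 20 min compound exposure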
# hERG protect = shields human hERG channel from block by proarrhythmic agents. Q12809. CHO-hERG, FluxOR thallium flux, dofetilide IC70 present. activation (rescue from dofetilide block), less the hit threshold, % at 10 µM. 0.51% of 310,000 active;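 active = activation above the mean of controls blocked by dofetilide plus 5 SD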;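 note: thallium influx through hERG after potassium depolarization seen as dye fluorescence rise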
# KCNQ1 pot = potentiators or activators of human KCNQ1 potassium channel; P51787; CHO-K1 KCNQ1, thallium flux FluxOR fluorescence; stronger effect = higher value; B-score at 10 µM; 0.35% of 310,000 active;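 active = fluorescence ratio B-score, a plate-corrected score, at least three library SD, with initial intensity B-score within 5 SD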
#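 Assay system: CHO-K1 cells stably expressing KCNQ1; Medium: assay buffer with matched DMSO; Also added: K+/Tl+ depolarizing stimulus; Dosing: single dose; Timing: dye 90 min, compound 20 min, room temperature; Measured by: kinetic FluxOR thallium fluorescence, 10-s 1-Hz baseline, 110-s post-stimulus read; Read-out: peak-minus-minimum fluorescence over initial fluorescence, negative-control normalized, B-scored.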
# KCNK3 block = human KCNK3 channel inhibition, primary screen; CHO-KCNK3 thallium flux, FluxOR fluorescence; stronger effect = lower value; B-score at 10 µM; 0.84% of 340,000 active; AID 602410;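 active = B-score under library mean minus 4 SD, starting fluorescence ratio at most library mean plus 5 SD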;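 note: more negative B-score means stronger inhibition of thallium flux through KCNK3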
# KCNK9 inh = human KCNK9 channel inhibition; Q9NPC2; HEK293 KCNK9, FluxOR thallium flux fluorescence; stronger effect = lower value; B-score at 10 µM; 1.2% of 310,000 active;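 active = ratio B-score over 3 SD below the library mean, with starting fluorescence within 5 SD of its mean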;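 note: negative B-score means less thallium flux so channel inhibition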
# Target sequence (Q9NPC2 whole entry, looked up): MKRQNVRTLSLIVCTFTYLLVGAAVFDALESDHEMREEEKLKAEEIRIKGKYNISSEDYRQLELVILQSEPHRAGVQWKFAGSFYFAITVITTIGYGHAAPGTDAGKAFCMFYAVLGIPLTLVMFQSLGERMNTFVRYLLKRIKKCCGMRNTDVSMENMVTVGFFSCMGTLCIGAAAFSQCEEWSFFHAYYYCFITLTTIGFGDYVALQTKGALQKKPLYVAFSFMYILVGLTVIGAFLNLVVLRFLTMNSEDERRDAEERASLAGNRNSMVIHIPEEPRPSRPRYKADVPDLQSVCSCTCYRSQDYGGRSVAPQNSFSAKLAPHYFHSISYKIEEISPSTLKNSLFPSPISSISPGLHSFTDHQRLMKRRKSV
# Starred values were filed as active, the others as inactive; i = inactive; . = not tested or not shown.
SMILES,Kir21 inh,KCNQ1 block,hERG protect,KCNQ1 pot,KCNK3 block,KCNK9 inh
CCC(NC(=O)Nc1nnc(C(F)(F)F)s1)(C(F)(F)F)C(F)(F)F,-4.5*,i,-50,i,i,i
O=[N+]([O-])c1ccc(N2CCOCC2)cc1SCc1ccco1,-1.2,i,-2,i,i,i
COc1ccccc1NC(=O)C(C)NC(c1ccccc1)c1ccccc1 (stereo unspecified),-0.06,i,-7,i,i,i
C/C(=N\Nc1ccc(Cl)c(C(=O)O)c1)c1ccccn1,-0.01,i,-10,i,i,i
O=C(CSc1nnnn1-c1ccccc1)NCc1cccs1,-0.06,i,-9,i,i,i
Fc1ccc(-c2nc3ccccc3[nH]2)cc1,-0.07,i,-10,i,i,i
Cc1ccc(-n2nnnc2SCC(=O)NC2CC2)cc1C,0.98,i,-7,i,i,i
O=c1cc(CSc2nc3ccccc3c(=O)[nH]2)c2ccc(O)cc2o1,0.1,i,-16,i,i,i
CC(C)[N+]1(C)[C@@H]2CC[C@H]1CC(OC(=O)C(CO)c1ccccc1)C2 (stereo partly specified),-0.11,i,.,22*,i,i
CC(OC(=O)COc1ccccc1)C(=O)NC1CCCC1 (stereo unspecified),.,.,.,.,i,.
Cc1c(C)n(Cc2ccc(F)cc2)c2ccc(C(=O)N3CCN(c4ccccn4)CC3)cc12,0.03,6*,-9,i,i,i
CN(C)c1ccc(C=c2c3ccccc3n3c2cc(-c2ccc(Cl)cc2)[n+]3C)cc1,.,.,.,.,-12*,.
C=CCC(C)(NCc1ccccc1)c1ccc(C)cc1 (stereo unspecified),-4.9*,i,-2,i,i,i
COC(=O)c1cc(-c2cccc(OC)c2)on1,0.02,i,7.2*,i,i,i
Cc1cc(Br)c(NC(=O)c2c(-c3c(Cl)cccc3Cl)noc2C)c(Br)c1,-0.9,i,-7,i,i,i
CC1Cc2ccccc2N1S(=O)(=O)c1cccc(C(=O)NCc2ccncc2)c1 (stereo unspecified),.,.,.,.,-9.5*,.
O=C(Nc1ccc(O)cc1)c1ccccc1OCc1ccccc1,-2.4,i,-2,i,i,i
CCOC(=O)C1=C(c2ccccc2)NC(=O)NC1c1ccc(O)c(Cl)c1 (stereo unspecified),-7.8*,i,13*,i,i,i
Cc1ccc(C(NC(=O)C2CCCCC2)c2c(O)ccc3ccccc23)cc1 (stereo unspecified),0.76,9*,-16,i,i,i
CC(NC(=S)NC(=O)c1ccccc1Br)c1ccccc1 (stereo unspecified),2.2,i,0,8*,i,i
COc1cc(CNC2CCCC2)cc(Cl)c1OCc1ccccc1F,-4.7*,i,-15,i,i,i
CCC1CCC2(CC1)NC(CO)(CO)CO2 (stereo unspecified),-0.56,i,-10,8*,i,i
CC(C)(C)OC(=O)NCCc1nnc(SCc2ccccc2Cl)o1,-5.5*,i,-4,i,i,i
O=C1C(Cc2ccccc2)Nc2ncnc(N3CCN(c4ccccc4)CC3)c2N1Cc1ccc(Br)cc1 (stereo unspecified),.,.,.,.,i,.
Cc1ccc(C(=O)NNC(=O)CCCCC(=O)NNC(=O)c2ccc(C)cc2)cc1,1.4,i,-1,9*,i,i
CCCn1c(SCC(=O)N2CCCC2=O)nc2ccccc2c1=O,.,.,.,.,i,.
COc1ccc(NC(=O)c2sc3nc(C)cc(C)c3c2N)cc1,0.38,i,4.8*,i,i,i
O=C1/C(=C/c2ccc(N3CCOCC3)o2)SC(=Nc2ccccc2)N1CCc1c[nH]c2ccccc12,-0.02,7*,-29,i,i,i
CN(CCCCOc1ccc(F)cc1)Cc1ccccc1,-0.01,i,-3,i,i,i
